Measured values as given in ChEMBL document CHEMBL4145595, “Discovery of MK-8282 as a Potent G-Protein-Coupled Receptor 119 Agonist for the Treatment of Type 2 Diabetes” (ACS Med Chem Lett, 2018).
Calls of active or inactive are those of the source. The calls are words filed in the database; no cut-off is given here.

Tests used:
Mus musculus [1] = test: Antidiabetic activity in lepr db/db mouse assessed as reduction in glucose excursion at 10 mg/kg, po by OGTT; assay type: functional, organism-based
[2] = Volume of distribution at steady state in dog at 1 mg/kg, iv or 10 mg/kg, po; conditions: in vivo, read-out: Vdss
Rattus norvegicus [3] = test: Antidiabetic activity in Sprague-Dawley rat assessed as reduction in glucose excursion at 3 mg/kg, po pretreated followed by glucose challenge measured after 10 to 30 mins in presence of sitagliptin by OGTT; assay type: functional, organism-based
Outline: (§1)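 Sprague-Dawley rats underwent an oral glucose tolerance test with glucose excursion measured. Sitagliptin was dosed at 1 mpk and agonist at 3 mpk, alone or co-administered.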

Mus musculus [4] = test: Antidiabetic activity in C57Bl/6NCrl mouse assessed as increase in plasma GLP1 (7 to 36) amide levels at 1 mg/kg, po administered via gavage pretreated followed by glucose-challenge measured after 10 mins in presence of sitagliptin; assay type: functional, organism-based
Mus musculus [5] = test: Antidiabetic activity in C57Bl/6NCrl mouse assessed as increase in plasma GLP1 (7 to 36) amide levels at 1 mg/kg, po administered via gavage pretreated followed by glucose-challenge measured after 10 mins; assay type: functional, organism-based
[6] = Volume of distribution at steady state in monkey at 1 mg/kg, iv or 3 mg/kg, po; assay type: ADME, organism-based, Macaca mulatta; conditions: rhesus monkey, in vivo, read-out: Vdss
Outline: (§2)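 Monkey PK used 1 mpk IV and 3 mpk PO. Readouts were plasma clearance (mL/min/kg), Vdss (L/kg), t½ (h), oral AUC (µM·h) and bioavailability F (%).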

[7] = Volume of distribution at steady state in rat at 1 mg/kg, iv or 30 mg/kg, po; conditions: in vivo, read-out: Vdss
Rattus norvegicus [8] = test: Oral bioavailability in rat at 30 mg/kg; conditions: in vivo
Mus musculus [9] = test: Antidiabetic activity in C57Bl/6NCrl mouse assessed as maximum plasma concentration required for reduction in glucose excursion at 0.3 mg/kg, po administered via gavage pretreated for 30 mins followed by glucose-challenge measured 60 mins post dose by OGTT; assay type: functional, organism-based; design: dose 0.3 mg/kg
Outline: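 Lean C57Bl/6 mice were dosed orally 30 min before the glucose challenge (oGTT, glucose followed for 60 min). Plasma Cmax was taken at t = 1 h after the 0.3 mPk dose.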

[10] = Plasma clearance in dog at 1 mg/kg, iv or 10 mg/kg, po
[11] = Half life in rat at 1 mg/kg, iv or 30 mg/kg, po; conditions: in vivo
[12] = target: T1, Glucose-dependent insulinotropic receptor (Mus musculus, UniProt Q7TQP3); test: (§3) Agonist activity at mouse GPR119 assessed as increase in cAMP level; assay type: functional
T1 sequence (Q7TQP3 whole entry): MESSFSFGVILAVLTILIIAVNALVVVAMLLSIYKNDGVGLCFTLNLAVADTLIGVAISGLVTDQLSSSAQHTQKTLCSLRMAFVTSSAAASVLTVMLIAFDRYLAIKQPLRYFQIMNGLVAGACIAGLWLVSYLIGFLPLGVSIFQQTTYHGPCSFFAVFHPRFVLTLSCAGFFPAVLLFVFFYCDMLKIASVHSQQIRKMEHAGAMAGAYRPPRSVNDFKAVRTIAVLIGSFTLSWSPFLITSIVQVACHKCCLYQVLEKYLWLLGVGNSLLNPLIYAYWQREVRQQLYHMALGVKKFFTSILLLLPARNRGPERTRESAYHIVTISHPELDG

[13] = target: T2, Glucose-dependent insulinotropic receptor (Mus musculus) (UniProt Q7TQP3); test: as §3; assay type: functional
T2 sequence (whole entry): T1 sequence (Q7TQP3 whole entry)

Rattus norvegicus [14] = test: Antidiabetic activity in Sprague-Dawley rat assessed as reduction in glucose excursion at 3 mg/kg, po pretreated followed by glucose challenge measured after 10 to 30 mins by OGTT; assay type: functional, organism-based; outline: as §1
Mus musculus [15] = test: Antidiabetic activity in C57Bl/6NCrl mouse assessed as reduction in glucose excursion administered via oral gavage pretreated for 30 mins followed by glucose-challenge measured 60 mins post dose by OGTT; assay type: functional, organism-based
Outline: (§4)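 Lean C57Bl/6 mice got oral vehicle or drug 30 min before the glucose challenge. Blood glucose was monitored for 60 min after oral administration and expressed as area under the curve (glucose excursion). Doses ranged from 0.03 to 30 mpk.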

[16] = AUC in dog at 10 mg/kg, po; conditions: in vivo
[17] = AUC in monkey at 3 mg/kg, po; assay type: ADME, organism-based, Macaca mulatta; conditions: rhesus monkey, in vivo; outline: as §2
Mus musculus [18] = test: Antidiabetic activity in C57Bl/6NCrl mouse assessed as reduction in glucose excursion at 1 mg/kg, po administered via gavage pretreated for 30 mins followed by glucose-challenge measured 60 mins post dose by OGTT relative to control; assay type: functional; design: scale not given: the % may be the effect or the level left; outline: as §4
Mus musculus [19] = test: Antidiabetic activity in C57Bl/6NCrl mouse assessed as reduction in glucose excursion at 0.1 mg/kg, po administered via gavage pretreated for 30 mins followed by glucose-challenge measured 60 mins post dose by OGTT relative to control; assay type: functional; design: scale not given: the % may be the effect or the level left; outline: as §4
Mus musculus [20] = test: Antidiabetic activity in C57Bl/6NCrl mouse assessed as reduction in glucose excursion at 0.3 mg/kg, po administered via gavage pretreated for 30 mins followed by glucose-challenge measured 60 mins post dose by OGTT relative to control; assay type: functional; design: scale not given: the % may be the effect or the level left; outline: as §4
[21] = Protein binding in rat assessed as unbound fraction at 10 uM; assay type: ADME, cell-free; conditions: plasma
Mus musculus [22] = test: Antidiabetic activity in diet-induced obese mouse assessed as reduction in glucose excursion at 1 to 3 mg/kg, po by OGTT; assay type: functional, organism-based
[23] = Half life in monkey at 1 mg/kg, iv or 3 mg/kg, po; assay type: ADME, organism-based, Macaca mulatta; conditions: rhesus monkey, in vivo; outline: as §2
Mus musculus [24] = test: Antidiabetic activity in C57Bl/6NCrl mouse assessed as reduction in glucose excursion at 0.03 mg/kg, po administered via gavage pretreated for 30 mins followed by glucose-challenge measured 60 mins post dose by OGTT relative to control; assay type: functional; design: scale not given: the % may be the effect or the level left; outline: as §4
Mus musculus [25] = test: Glucose lowering effect in po dosed GPR119 deficient mouse assessed as reduction in glucose level by OGTT; assay type: functional, organism-based
[26] = Oral bioavailability in monkey at 3 mg/kg; assay type: ADME, organism-based, Macaca mulatta; conditions: rhesus monkey, in vivo; outline: as §2
Rattus norvegicus [27] = test: AUC in rat at 30 mg/kg, po; conditions: in vivo
[28] = Half life in dog at 1 mg/kg, iv or 10 mg/kg, po; conditions: in vivo
Mus musculus [29] = test: Glucose lowering effect in C57Bl/6NCrl mouse assessed as reduction in glucose level at 3 mg/kg, po administered via gavage pretreated for 30 mins followed by glucose-challenge measured after 20 mins by OGTT relative to control; assay type: functional; design: scale not given: the % may be the effect or the level left
Outline: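 Overnight-fasted mice got compound or vehicle orally at 3 to 10 mg/kg. Glucose (3 g/kg po) was given 30 min post-dose. Blood glucose was read by hand-held glucometer before dosing, before glucose and 20 min after glucose. Glucose lowering (%) = [(1 − 20 min glucose of treated / 20 min glucose of vehicle) × 100].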

[30] = target: T3, Glucose-dependent insulinotropic receptor (Homo sapiens) (UniProt Q8TDV5); test: (§5) Agonist activity at human GPR119 expressed in HEK293 cells assessed as increase in cAMP level after 30 mins by LANCE assay; assay type: functional, cell-based
T3 sequence (whole entry): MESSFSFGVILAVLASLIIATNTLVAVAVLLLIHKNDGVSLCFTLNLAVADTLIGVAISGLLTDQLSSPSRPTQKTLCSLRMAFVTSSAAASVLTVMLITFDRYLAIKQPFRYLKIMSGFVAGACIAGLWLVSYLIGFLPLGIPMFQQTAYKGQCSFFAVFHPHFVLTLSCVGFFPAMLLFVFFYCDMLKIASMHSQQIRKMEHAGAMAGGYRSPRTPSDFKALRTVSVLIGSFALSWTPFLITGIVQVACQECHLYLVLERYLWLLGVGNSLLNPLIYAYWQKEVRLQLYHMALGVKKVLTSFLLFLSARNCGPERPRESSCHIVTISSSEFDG

[31] = target: T4, Glucose-dependent insulinotropic receptor (Homo sapiens, UniProt Q8TDV5); test: as §5; assay type: functional, cell-based
T4 sequence (Q8TDV5 whole entry): T3 sequence (whole entry)

Mus musculus [32] = test: Antidiabetic activity in C57Bl/6NCrl mouse assessed as reduction in glucose excursion at 1 to 30 mg/kg, po administered via gavage pretreated for 30 mins followed by glucose-challenge measured 60 mins post dose by OGTT relative to control; assay type: functional; design: scale not given: the % may be the effect or the level left; outline: as §4
[33] = Plasma clearance in monkey at 1 mg/kg, iv or 3 mg/kg, po; assay type: ADME, organism-based, Macaca mulatta; conditions: rhesus monkey; outline: as §2

Compound: CC1(OC(=O)N2C[C@H]3COC[C@@H](C2)[C@@H]3Oc2ncnc(Nc3ccc(C#N)cc3Cl)c2F)CC1
- Activity (Mus musculus [1]): Active
- Vd [2]: 4.4 L/kg
- Activity (Rattus norvegicus [3]): Active
- Activity (Mus musculus [4]): Active
- Activity (Mus musculus [5]): Active
- Vd [6]: 2.6 L/kg
- Vd [7]: 5.8 L/kg
- F (Rattus norvegicus [8]): 35%
- Cmax (Mus musculus [9]): 60 nM
- clearance [10]: 0.77 mL/min/kg
- half-life [11]: 528 min
- EC50 [12]: 58 nM
- %max [13]: 99%
- Activity (Rattus norvegicus [14]): Active
- Activity (Mus musculus [15]): Dose-dependent effect
- AUC [16]: 131 µM·h
- AUC [17]: 13 µM·h
- Activity (Mus musculus [18]): 49%
- Activity (Mus musculus [19]): 23%
- Activity (Mus musculus [20]): 46%
- Fu [21]: 1%
- Activity (Mus musculus [22]): Active
- half-life [23]: 720 min
- Activity (Mus musculus [24]): 21%
- Activity (Mus musculus [25]): inactive
- bioavailability [26]: 38%
- AUC (Rattus norvegicus [27]): 63 µM·h
- half-life [28]: 2.92 days
- Activity (Mus musculus [29]): 29%
- %max [30]: 92%
- EC50 [31]: 10 nM
- Activity (Mus musculus [32]): 50%
- clearance [33]: 3.1 mL/min/kg
